Three compounds from ChEMBL document CHEMBL1155553, “Design and synthesis of alpha-ketoamides as cathepsin S inhibitors with potential applications against tumor invasion and angiogenesis” (J Med Chem, 2010) can be followed below.

The test system of data set [1] is HUVEC. In words: Antiinvasive activity in VEGF-stimulated HUVEC assessed as cellular migration after 24 hrs by fluorescence assay relative to control. The class given is functional, Homo sapiens. Also on record: concentration or dose not given beside the values.
Data set [2] has as its target T1, Cathepsin S (Homo sapiens, UniProt P25774). In words: Competitive inhibition of human recombinant cathepsin S expressed in Escherichia coli BL21 (DE3) after 15 mins by Lineweaver-Burke plot analysis.
Target sequence in this assay (P25774 115-331 limits assumed): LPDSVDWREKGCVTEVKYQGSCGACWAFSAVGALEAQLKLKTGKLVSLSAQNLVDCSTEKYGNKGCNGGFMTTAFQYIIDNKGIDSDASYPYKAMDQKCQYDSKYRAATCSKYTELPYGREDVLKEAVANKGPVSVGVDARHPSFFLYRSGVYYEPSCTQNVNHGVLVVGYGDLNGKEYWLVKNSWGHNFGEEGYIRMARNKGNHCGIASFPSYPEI
For data set [3], the target named is Cathepsin B (Homo sapiens) (UniProt P07858). In words: Inhibition of cathepsin B assessed as proteolytic activity at 40 nM by fluorimetric assay. Also on record: Activity: scale not given: the % may be the effect or the level left.
Data set [4] is described as follows: Antiinvasive activity in human CL1-5 cells assessed as cellular migration after 24 hrs by fluorescence assay relative to control. Further details: concentration or dose not given beside the values. The class given is functional.
For data set [5], the system named is HUVEC. In words: Cytotoxicity against HUVEC by MTT assay. Conditions: Homo sapiens. It is filed as cell-based. A digest of the protocol:
(§1)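 Overall cytotoxicity measured by MTT proliferation assay, compounds tested at concentrations up to 50 μM.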

Data set [6] in a line: Cytotoxicity against human CL1-5 cells by MTT assay. The class given is cell-based. The essentials: as §1
In data set [7] the target is T1, Cathepsin S. In words: Inhibition of human recombinant cathepsin S expressed in Escherichia coli BL21 (DE3) after 10 mins by fluorescence assay.
Target sequence in this assay (P25774 whole entry): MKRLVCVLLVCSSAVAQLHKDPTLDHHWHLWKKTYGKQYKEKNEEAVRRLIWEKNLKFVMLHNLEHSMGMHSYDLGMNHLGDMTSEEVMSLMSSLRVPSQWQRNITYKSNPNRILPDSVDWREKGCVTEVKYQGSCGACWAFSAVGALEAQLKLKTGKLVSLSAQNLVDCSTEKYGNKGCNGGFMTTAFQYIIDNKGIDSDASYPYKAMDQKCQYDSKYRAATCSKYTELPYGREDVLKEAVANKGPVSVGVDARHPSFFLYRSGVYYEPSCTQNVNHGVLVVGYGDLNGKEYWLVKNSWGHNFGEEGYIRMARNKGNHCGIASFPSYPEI
Data set [8] deals with Procathepsin L (Homo sapiens) (UniProt P07711). In words: Inhibition of cathepsin L assessed as proteolytic activity at 40 nM by fluorimetric assay. Further details: Activity: scale not given: the % may be the effect or the level left.
In data set [9] the target is T1, Cathepsin S. In words: Inhibition of cathepsin S-mediated cleavage of fibronectin by cell-based ECM degradation assay.
Target sequence in this assay (P25774 115-331 limits assumed): as the sequence (P25774 115-331 limits assumed) above
The subject of data set [10] is HUVEC. In words: Antiangiogenic activity in VEGF-stimulated HUVEC assessed as capillary tube formation after 16 hrs by photographic analysis. It is filed as functional, Homo sapiens. A digest of the protocol:
(§2)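 HUVEC plated on Matrigel-coated wells, treated with α-ketoamide in presence of VEGF (20 ng/mL); after 16 h incubation cultures photographed and capillary tubes (branch points) counted under microscope at 100× magnification. Tube formation expressed relative to DMSO control; mean ± SD from three separate experiments.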

Data set [11] can be described thus: Cytotoxicity against HUVEC assessed as maximal tolerated dose by MTT assay. The class given is cell-based. To be noted: human, read-out: MTD. The essentials:
(§3)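 MTT proliferation read-out for overall cytotoxicity of the α-ketoamides. Compounds were tested at concentrations up to 50 μM. Both cell types express high levels of Cat S.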
A general note: Formazan colour is commonly taken as a measure of viable cells.

Data set [12] can be described thus: Antiinvasive activity in human CL1-5 cells after 24 hrs by fluorescence assay. It is filed as functional. A digest of the protocol: (§4)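 CL1-5 lung adenocarcinoma cells (2 × 10⁵ per well) treated with compound; control wells received DMSO (10 μL) in medium (2 mL). Cell traversal/invasion expressed as percent of DMSO control (set 100%); mean ± SD from hexaplicate experiments.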

Data set [13] in a line: Cytotoxicity against human CL1-5 cells assessed as maximal tolerated dose by MTT assay. To be noted: read-out: MTD. The class given is cell-based. A digest of the protocol: as §3
Data set [14] is described as follows: Antiinvasive activity in human CL1-5 cells assessed as cellular invasion after 24 hrs by fluorescence assay. It is filed as functional. The essentials: as §4
For data set [15], the system named is HUVEC. In words: Antiangiogenic activity in VEGF-stimulated HUVEC assessed as inhibition of capillary tube formation after 16 hrs by photographic analysis. It is filed as functional, Homo sapiens. Also on record: scale not given: the % may be the effect or the level left. A digest of the protocol:
as §2

SMILES strings stand for the structures. Calls of active or inactive are those of the source. The rule behind the calls is not given here.

Chain of Procathepsin L (Homo sapiens) (P07711 114-333 limits assumed): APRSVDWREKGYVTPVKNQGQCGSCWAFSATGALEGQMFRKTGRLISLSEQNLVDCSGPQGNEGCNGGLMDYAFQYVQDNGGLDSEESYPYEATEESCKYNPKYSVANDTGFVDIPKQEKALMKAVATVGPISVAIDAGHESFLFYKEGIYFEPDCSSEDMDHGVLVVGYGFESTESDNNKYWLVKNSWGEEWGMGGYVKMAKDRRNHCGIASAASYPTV

Take `CCOC(=O)CNC(=O)C(=O)C(COCc1ccccc1)NC(=O)[C@H](CC1CCCCC1)NC(=O)N1CCOCC1` (some centres not stated): the Activity in data set [1] came out at 87%; in data set [3] it was 102%; in data set [4], 51%; in [8] it was 3.2%. In addition, in [2], the inhibition result was “Active”. In addition, the IC50 (commonly the concentration that gives 50% inhibition) is > 50 µM in [5], > 50 µM in data set [6] and 0.0044 µM in data set [7].

With `CCOC(=O)CNC(=O)C(=O)[C@H](COCc1ccccc1)NC(=O)[C@H](CC1CCCCC1)NC(=O)C(=O)c1cccs1`, the Activity is listed as 57% in data set [1]; 64% in data set [10]; 56% in data set [4]; 82% in [12]; 18% in data set [14]; 36% in data set [15]. In data set [9], the inhibition result is “Dose-dependent effect”. Further, the IC50 was 36 µM in [5], > 50 µM in data set [6] and 0.0066 µM in [7]. In addition, the MNTC in [11] and in data set [13] was 10 µM throughout.

Turning to `CCOC(=O)CNC(=O)C(=O)[C@H](COCc1ccccc1)NC(=O)[C@H](CC(C)C)NC(=O)c1cccc2c1C(=O)c1ccccc1-2`, the Activity is given as 55% in data set [1]; 88% in [10]; 50% in [4]; 68% in data set [12]; 32% in [14]; 32% in [15]. Also, the inhibition result in data set [9] is “Dose-dependent effect”. Further, the IC50 in [5] stood at 30 µM; in data set [6], 23 µM; in [7], 0.0088 µM. The MNTC in data set [11] and in [13] was 10 µM in each case.
